Assay [1] addresses Tyrosine-protein kinase ZAP-70 (Homo sapiens) (UniProt P43403). Briefly: Inhibition of recombinant full length human ZAP70 assessed as residual activity at 10 uM using poly(Glu, Tyr) 4:1 as substrate incubated for 40 mins in presence of [gamma33P]ATP by scintillation counting based radiometry assay relative to control.
The target of assay [2] is Insulin receptor (Homo sapiens) (UniProt P06213). Briefly: Inhibition of human IR (1005 to 1310 residues) assessed as residual activity at 10 uM using KKSRGDYMTMQIG as substrate after 40 mins by [gamma-33ATP] radiometric assay relative to control.
Assay [3] is filed under the species Homo sapiens. The experiment in a line: Inhibition of recombinant human A-Raf Y301D/ Y302D mutant (273 to end residues) assessed as residual activity at 10 uM using myelin basic protein as substrate incubated for 40 mins in presence of [gamma-33ATP] by scintillation counting based radiometry assay relative to control.
Assay [4] deals with Tyrosine-protein kinase BTK (Homo sapiens) (UniProt Q06187). The experiment in a line: Inhibition of recombinant full length human BTK assessed as residual activity at 10 uM using KVEKIGEGTYGVVYK substrate incubated for 40 mins in presence of [gamma-33ATP] by scintillation counting based radiometry assay relative to control.
Assay [5] has as its target Dual specificity protein kinase CLK2 (Homo sapiens) (UniProt P49760). The experiment in a line: Inhibition of recombinant human CLK2 (138 to end residues) assessed as residual activity at 10 uM using YRRAAVPPSPSLSRHSSPHQS(p)EDEEE as substrate incubated 40 mins in presence of [gamma-33ATP] by scintillation counting based radiometry assay relative to control.
Assay [6] concerns the target Serine/threonine-protein kinase LATS2 (Homo sapiens, UniProt Q9NRM7). The experiment in a line: Binding affinity to wild-type human partial length LATS2 (Q641 to V1088 residues) expressed in mammalian expression system assessed as dissociation constant by Kinomescan method. An outline of the steps:
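KINOMEscan competition binding assay. Kinase bound at each concentration of test compound was quantified by qPCR and plotted against log10 compound concentration to derive Kd.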

Assay [7] has as its target Maternal embryonic leucine zipper kinase (Homo sapiens) (UniProt Q14680). Briefly: Inhibition of recombinant human MELK (1 to 340 residues) assessed as residual activity at 10 uM using KKLNRTLSFAEPG as substrate incubated for 40 mins in presence of [gamma-33ATP by scintillation counting based radiometry assay relative to control.
Assay [8] deals with Serine/threonine-protein kinase MARK2 (Homo sapiens) (UniProt Q7KZI7). Briefly: Inhibition of recombinant full-length human PAR1Balpha assessed as residual activity at 10 uM using KKKVSRSGLYRSPSMPENLNRPR as substrate measured after 40 mins in presence of [gamma33P]ATP by scintillation counting based radiometry assay relative to control.
In assay [9] the target is Casein kinase II subunit alpha (Homo sapiens) (UniProt P68400). Briefly: Inhibition of recombinant full length human CK2alpha1 assessed as residual activity at 10 uM using RRRDDDSDDD as substrate incubated 40 mins in presence of [gamma-33ATP] by scintillation counting based radiometry assay relative to control.
Assay [10] deals with Epidermal growth factor receptor (Homo sapiens), P00533 [T790M]. The experiment in a line: Inhibition of recombinant human EGFR T790M mutant (696 to end residues) assessed as residual activity at 10 uM using poly(Glu, Tyr) 4:1 as substrate at 40 mins in presence of [gamma-33ATP] by scintillation counting based radiometry assay relative to control.
The target of assay [11] is Serine/threonine-protein kinase 24 (Homo sapiens) (UniProt Q9Y6E0). The experiment in a line: Inhibition of recombinant human MST3 (1 to 304 residues) assessed as residual activity at 10 uM using ERMRPRKRQGSVR as substrate measured after 40 mins in presence of [gamma33P]ATP by scintillation counting based radiometry assay relative to control.
Assay [12] concerns the target Serine/threonine-protein kinase 25 (Homo sapiens) (UniProt O00506). Briefly: Inhibition of recombinant human STK25 (1 to 308 residues) assessed as residual activity at 10 uM using RLGRDKYKTLRQIRQ as substrate incubated for 40 mins in presence of [gamma33P]ATP by scintillation counting based radiometry assay relative to control.
The species entered for a further assay is Mus musculus. The experiment in a line: Inhibition of mouse Arg M982V/A562 mutant (27 to end residues) assessed as residual activity at 10 uM using EAIYAAPFAKKK as substrate incubated for 40 mins in presence of [gamma-33ATP] by scintillation counting based radiometry assay relative to control.
Assay [13] concerns the target TRAF2 and NCK-interacting protein kinase (Homo sapiens) (UniProt Q9UKE5). Briefly: Inhibition of human TNIK (1 to 367 residues) assessed as residual activity at 10 uM using RLGRDKYKTLRQIRQ as substrate incubated for 40 mins in presence of [gamma33P]ATP by scintillation counting based radiometry assay relative to control.
In assay [14] the test system is Hepatocyte growth factor receptor (Homo sapiens), P08581 [Y1230C]. The experiment in a line: Inhibition of recombinant human MET A1209G/V1290L/Y1248C mutant (974 to end residues) assessed as residual activity at 10 uM using KKKGQEEEYVFIE as substrate incubated for 40 mins in presence of [gamma-33ATP by scintillation counting based radiometry assay relative to control.

Assay [15] addresses Mitogen-activated protein kinase kinase kinase 3 (Homo sapiens) (UniProt Q99759). Briefly: Inhibition of recombinant full length human MEKK3 assessed as residual activity at 10 uM using myelin basic protein as substrate incubated for 120 mins in presence of [gamma-33ATP by scintillation counting based radiometry assay relative to control.
Assay [16] is filed under the species Homo sapiens. The experiment in a line: Inhibition of recombinant human full length PI3K p110/p65 assessed as residual activity at 10 uM using phosphatidylinositol-4, 5-bisphosphate as substrate incubated for 40 mins in presence of [gamma33P]ATP by scintillation counting based radiometry assay relative to control.
In assay [17] the target is Calcium/calmodulin-dependent protein kinase type II subunit beta (Homo sapiens) (UniProt Q13554). Briefly: Inhibition of recombinant human CaMK2beta (1 to 315 residues) assessed as residual activity at 10 uM using […] incubated for 40 mins in presence of [gamma-33ATP] by scintillation counting based radiometry assay relative to control.
The subject of assay [18] is Tyrosine-protein kinase ABL1 (Homo sapiens), P00519 [Y253F]. The experiment in a line: Inhibition of human ABL1 Y253F mutant (27 to end residues) assessed as residual activity at 10 uM using EAIYAAPFAKKK as substrate incubated for 40 mins in presence of [gamma-33ATP] by scintillation counting based radiometry assay relative to control.
The target of assay [19] is G protein-coupled receptor kinase 5 (Homo sapiens) (UniProt P34947). Briefly: Inhibition of recombinant full length human GRK5 assessed as residual activity at 10 uM using casein as substrate at 40 mins in presence of [gamma-33ATP] by scintillation counting based radiometry assay relative to control.

Sequence of Casein kinase II subunit alpha (Homo sapiens) (P68400 whole entry, looked up): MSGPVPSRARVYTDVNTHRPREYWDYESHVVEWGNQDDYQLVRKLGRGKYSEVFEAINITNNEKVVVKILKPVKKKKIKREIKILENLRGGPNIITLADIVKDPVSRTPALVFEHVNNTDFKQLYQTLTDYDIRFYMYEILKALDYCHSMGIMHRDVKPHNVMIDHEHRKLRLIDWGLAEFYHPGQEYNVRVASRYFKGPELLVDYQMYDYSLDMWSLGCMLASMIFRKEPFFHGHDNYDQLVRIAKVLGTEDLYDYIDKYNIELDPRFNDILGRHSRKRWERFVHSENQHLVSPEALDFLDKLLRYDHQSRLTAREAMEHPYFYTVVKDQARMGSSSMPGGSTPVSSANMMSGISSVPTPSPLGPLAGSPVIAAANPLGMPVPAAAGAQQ
Sequence of Serine/threonine-protein kinase MARK2 (Homo sapiens) (Q7KZI7 whole entry): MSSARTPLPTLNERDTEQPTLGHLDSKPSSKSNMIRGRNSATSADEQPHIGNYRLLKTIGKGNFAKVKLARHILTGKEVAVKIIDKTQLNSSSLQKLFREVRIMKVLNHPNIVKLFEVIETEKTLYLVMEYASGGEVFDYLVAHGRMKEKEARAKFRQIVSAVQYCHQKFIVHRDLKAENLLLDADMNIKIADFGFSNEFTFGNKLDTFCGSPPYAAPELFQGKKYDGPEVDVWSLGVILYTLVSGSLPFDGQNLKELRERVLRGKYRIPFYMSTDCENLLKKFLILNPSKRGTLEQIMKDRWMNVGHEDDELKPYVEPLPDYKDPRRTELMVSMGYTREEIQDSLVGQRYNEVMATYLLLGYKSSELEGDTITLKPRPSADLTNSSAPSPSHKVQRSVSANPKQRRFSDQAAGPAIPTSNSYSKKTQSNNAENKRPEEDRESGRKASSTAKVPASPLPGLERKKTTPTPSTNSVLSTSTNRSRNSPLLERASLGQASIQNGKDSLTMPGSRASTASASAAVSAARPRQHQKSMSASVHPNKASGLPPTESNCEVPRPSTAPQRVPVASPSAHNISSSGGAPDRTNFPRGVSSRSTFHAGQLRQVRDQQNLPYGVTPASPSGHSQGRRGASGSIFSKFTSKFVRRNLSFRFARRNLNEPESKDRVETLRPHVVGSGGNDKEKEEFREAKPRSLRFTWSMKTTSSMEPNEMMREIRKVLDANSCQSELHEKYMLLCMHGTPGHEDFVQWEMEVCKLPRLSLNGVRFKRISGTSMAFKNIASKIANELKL
Sequence of Dual specificity protein kinase CLK2 (Homo sapiens) (P49760 whole entry, looked up, the tested form may be a part): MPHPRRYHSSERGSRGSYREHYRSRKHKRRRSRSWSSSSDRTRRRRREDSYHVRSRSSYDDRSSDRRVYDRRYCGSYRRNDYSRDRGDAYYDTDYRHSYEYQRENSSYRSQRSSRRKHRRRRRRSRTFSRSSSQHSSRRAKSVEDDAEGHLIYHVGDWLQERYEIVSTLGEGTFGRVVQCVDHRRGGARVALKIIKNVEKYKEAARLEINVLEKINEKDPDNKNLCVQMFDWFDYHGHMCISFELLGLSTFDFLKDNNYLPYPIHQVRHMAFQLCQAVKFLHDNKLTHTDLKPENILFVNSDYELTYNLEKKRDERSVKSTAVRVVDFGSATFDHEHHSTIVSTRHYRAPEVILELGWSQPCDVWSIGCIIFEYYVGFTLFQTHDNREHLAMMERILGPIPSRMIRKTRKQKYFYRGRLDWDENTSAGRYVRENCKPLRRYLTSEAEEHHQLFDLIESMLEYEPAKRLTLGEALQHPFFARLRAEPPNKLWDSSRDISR
Sequence of Calcium/calmodulin-dependent protein kinase type II subunit beta (Homo sapiens) (Q13554 whole entry, the tested form may be a part): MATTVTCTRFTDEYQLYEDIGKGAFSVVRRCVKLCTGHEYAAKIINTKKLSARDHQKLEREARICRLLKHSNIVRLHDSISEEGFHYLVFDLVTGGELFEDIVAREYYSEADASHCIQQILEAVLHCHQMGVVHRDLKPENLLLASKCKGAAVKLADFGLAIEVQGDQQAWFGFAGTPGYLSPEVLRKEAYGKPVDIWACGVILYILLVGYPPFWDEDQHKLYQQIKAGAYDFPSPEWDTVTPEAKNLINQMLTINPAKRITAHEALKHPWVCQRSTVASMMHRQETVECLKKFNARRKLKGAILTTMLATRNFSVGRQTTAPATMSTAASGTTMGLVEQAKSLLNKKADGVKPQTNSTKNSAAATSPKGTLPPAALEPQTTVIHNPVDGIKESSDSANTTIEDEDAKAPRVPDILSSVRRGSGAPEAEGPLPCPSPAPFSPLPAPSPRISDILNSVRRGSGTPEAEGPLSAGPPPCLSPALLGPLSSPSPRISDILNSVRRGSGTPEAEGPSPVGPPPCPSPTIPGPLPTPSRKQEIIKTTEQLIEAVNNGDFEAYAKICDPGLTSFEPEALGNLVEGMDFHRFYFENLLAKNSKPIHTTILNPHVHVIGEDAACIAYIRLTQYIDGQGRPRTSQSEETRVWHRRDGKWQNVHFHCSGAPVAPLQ
Sequence of Serine/threonine-protein kinase LATS2 (Q9NRM7 whole entry, the tested form may be a part): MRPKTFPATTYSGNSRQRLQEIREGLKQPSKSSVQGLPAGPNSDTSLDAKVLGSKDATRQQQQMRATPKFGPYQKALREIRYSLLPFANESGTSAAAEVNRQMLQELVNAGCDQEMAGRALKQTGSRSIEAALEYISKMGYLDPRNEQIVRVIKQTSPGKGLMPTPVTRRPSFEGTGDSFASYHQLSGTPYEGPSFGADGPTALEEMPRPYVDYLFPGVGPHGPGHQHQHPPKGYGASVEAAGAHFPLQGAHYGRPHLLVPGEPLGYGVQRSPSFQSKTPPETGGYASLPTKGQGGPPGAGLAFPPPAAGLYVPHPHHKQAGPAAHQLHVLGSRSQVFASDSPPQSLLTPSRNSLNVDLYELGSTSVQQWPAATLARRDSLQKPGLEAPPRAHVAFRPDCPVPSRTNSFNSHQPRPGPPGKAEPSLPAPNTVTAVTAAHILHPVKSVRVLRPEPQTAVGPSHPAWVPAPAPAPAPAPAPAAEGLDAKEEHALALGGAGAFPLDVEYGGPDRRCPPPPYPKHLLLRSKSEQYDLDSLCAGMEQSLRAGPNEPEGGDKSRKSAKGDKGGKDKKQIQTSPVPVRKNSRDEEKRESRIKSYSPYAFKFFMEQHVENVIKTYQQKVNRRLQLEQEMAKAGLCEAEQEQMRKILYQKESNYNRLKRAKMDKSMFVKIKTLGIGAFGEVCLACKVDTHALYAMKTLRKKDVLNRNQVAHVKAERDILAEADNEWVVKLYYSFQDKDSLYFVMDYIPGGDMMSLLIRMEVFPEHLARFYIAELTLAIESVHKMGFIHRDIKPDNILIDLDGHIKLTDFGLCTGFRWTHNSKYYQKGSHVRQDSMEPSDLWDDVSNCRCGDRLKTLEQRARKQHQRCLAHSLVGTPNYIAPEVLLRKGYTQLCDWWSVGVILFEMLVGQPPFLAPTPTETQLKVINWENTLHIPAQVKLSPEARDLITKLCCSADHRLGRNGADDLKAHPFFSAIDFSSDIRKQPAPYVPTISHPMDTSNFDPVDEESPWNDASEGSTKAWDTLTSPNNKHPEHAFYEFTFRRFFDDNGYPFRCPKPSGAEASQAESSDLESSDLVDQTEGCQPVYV
Sequence of Insulin receptor (Homo sapiens) (P06213 28-758 limits assumed): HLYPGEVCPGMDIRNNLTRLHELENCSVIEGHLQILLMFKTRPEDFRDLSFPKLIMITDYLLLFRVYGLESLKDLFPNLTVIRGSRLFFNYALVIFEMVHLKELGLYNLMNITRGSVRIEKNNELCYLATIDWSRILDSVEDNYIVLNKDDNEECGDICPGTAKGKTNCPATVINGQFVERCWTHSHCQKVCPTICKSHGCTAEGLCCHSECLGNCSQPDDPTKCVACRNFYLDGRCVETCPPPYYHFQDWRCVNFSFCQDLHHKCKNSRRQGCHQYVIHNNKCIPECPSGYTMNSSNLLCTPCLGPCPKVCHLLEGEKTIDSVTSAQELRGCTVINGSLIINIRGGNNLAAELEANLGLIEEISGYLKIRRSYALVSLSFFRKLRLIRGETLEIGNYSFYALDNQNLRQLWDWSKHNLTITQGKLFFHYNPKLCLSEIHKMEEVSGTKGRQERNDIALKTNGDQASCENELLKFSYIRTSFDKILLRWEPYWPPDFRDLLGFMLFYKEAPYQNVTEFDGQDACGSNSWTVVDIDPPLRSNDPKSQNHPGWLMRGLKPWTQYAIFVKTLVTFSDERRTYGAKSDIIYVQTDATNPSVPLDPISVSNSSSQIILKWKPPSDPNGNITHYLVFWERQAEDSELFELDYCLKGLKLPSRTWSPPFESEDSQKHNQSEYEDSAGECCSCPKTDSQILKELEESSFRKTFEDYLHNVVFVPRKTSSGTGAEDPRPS
Sequence of Insulin receptor (Homo sapiens) (P06213 763-1382 limits assumed): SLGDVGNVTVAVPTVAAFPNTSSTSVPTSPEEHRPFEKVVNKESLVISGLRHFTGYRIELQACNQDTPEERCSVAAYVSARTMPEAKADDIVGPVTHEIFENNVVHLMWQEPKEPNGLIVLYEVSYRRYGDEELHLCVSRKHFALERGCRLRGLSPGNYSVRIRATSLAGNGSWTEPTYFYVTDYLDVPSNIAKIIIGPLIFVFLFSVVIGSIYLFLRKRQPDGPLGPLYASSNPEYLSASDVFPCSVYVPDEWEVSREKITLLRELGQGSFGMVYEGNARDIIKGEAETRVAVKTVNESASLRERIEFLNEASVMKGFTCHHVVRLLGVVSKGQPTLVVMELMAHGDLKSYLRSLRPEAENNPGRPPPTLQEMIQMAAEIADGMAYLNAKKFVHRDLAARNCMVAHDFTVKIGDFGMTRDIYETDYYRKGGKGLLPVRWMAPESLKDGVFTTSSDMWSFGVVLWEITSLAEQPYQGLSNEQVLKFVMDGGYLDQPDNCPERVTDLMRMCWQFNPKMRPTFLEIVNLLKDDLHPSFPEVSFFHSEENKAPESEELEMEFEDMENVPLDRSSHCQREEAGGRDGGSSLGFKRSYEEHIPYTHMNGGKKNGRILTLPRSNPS

`C[C@@H](c1ccccc1)n1nnc2cnc3ccc(-c4cnc5[nH]ccc5c4)cc3c21`: the Activity was found to be 150% in assay [1]; 64% in assay [2]; 95% in the assay filed under Homo sapiens [3]; 17% in [4]; 30% in assay [5]; 25% in assay [7]. Besides, the Activity in [8] was 85%; in [9], 68%; in assay [10], 59%; in assay [11], 90%; in [12], 76%; in the assay listed under Mus musculus, -1%. Further, the Activity in [13] is 16%; in assay [14], 49%; in assay [15] it was 92%; in the assay filed under Homo sapiens [16], 3%; in assay [17], 85%; in assay [18], 6%. For the same compound, the Activity in assay [19] is 91%. For the same compound, in assay [6], the Kd is above 10 µM.

As a reminder, the Kd is the constant that tells how readily two partners part at equilibrium.

These data come from ChEMBL document CHEMBL4334471, “Discovery of 1,8-disubstituted-[1,2,3]triazolo[4,5-c]quinoline derivatives as a new class of Hippo signaling pathway inhibitors” (Bioorg Med Chem Lett, 2019).
